Screening results from PubChem.
Rows were chosen to be rich in hits. Some 3.7% of all compounds tested hit in one or more screens of this group.
KCNQ1 pot: human KCNQ1 channel potentiation or activation; B-score at 10 µM; 0.35% of 310,000 active; P51787; AID 2648; CHO-K1 KCNQ1, thallium flux FluxOR fluorescence; active compounds read high;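 active = fluorescence ratio B-score, a plate-corrected score, at least three library SD, with initial intensity B-score within 5 SD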
Target sequence (P51787 whole entry, looked up): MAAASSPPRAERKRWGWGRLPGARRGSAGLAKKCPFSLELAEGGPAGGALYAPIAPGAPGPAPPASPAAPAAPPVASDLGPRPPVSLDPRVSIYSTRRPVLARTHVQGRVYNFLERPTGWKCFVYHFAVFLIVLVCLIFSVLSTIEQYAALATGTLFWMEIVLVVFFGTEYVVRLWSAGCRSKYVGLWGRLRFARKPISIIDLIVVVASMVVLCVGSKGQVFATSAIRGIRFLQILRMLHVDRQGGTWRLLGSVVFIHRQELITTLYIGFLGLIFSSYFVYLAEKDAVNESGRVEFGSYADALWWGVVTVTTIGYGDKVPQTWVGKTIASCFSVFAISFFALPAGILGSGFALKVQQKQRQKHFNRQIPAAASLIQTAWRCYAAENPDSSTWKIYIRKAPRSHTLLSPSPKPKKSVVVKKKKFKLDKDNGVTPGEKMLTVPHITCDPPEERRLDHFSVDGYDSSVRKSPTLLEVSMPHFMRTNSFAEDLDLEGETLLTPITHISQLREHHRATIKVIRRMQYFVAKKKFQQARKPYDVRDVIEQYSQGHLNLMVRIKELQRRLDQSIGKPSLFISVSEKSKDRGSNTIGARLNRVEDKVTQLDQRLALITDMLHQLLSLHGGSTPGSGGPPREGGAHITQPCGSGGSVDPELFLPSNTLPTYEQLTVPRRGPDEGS
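Schedule – 37 °C overnight plating, 90-min dark dye load, 20-min compound pretreatment · System – stable KCNQ1 CHO-K1 line · Probe or stimulus – thallium- and potassium-containing depolarizing buffer · Measured by – kinetic FluxOR fluorescence, 10 s baseline plus 110 s post-stimulus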
KCNK3 inh: human KCNK3 channel inhibition, primary screen. O14649. CHO-KCNK3 thallium flux, FluxOR fluorescence; active compounds read low. B-score at 10 µM. 0.84% of 340,000 active. AID 602410;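 active = B-score under library mean minus 4 SD, starting fluorescence ratio at most library mean plus 5 SD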;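 note: more negative B-score means stronger inhibition of thallium flux through KCNK3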
KCNK9 block: human KCNK9 channel inhibition; 1.2% of 310,000 active; Q9NPC2; B-score at 10 µM; HEK293 KCNK9, FluxOR thallium flux fluorescence; active compounds read low; AID 488922;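 active = ratio B-score over 3 SD below the library mean, with starting fluorescence within 5 SD of its mean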;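 note: negative B-score means less thallium flux so channel inhibition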
Kir21 block: inhibitors of mouse Kir2.1 inward-rectifier potassium channel | B-score at 10 µM | HEK293-Kir2.1, FluxOR thallium flux fluorescence; active compounds read low | 0.85% of 310,000 active | AID 1672;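 active = fluorescence ratio B-score at or below minus 3 SD of library scores, with starting-brightness B-score within 2 SD, cut at about -4.2 in these data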;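 note: channel flux triggered by added potassium and thallium sulfate stimulus; B-score of peak minus minimum fluorescence over baseline after thallium stimulus; more negative B-score means stronger Kir2.1 block with less thallium influx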
hERG protect: shields human hERG channel from block by proarrhythmic agents | Q12809 | CHO-hERG, FluxOR thallium flux, dofetilide IC70 present | activation (rescue from dofetilide block), less the hit threshold, % at 10 µM | 0.51% of 310,000 active;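 active = activation above the mean of controls blocked by dofetilide plus 5 SD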;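 note: thallium influx through hERG after potassium depolarization seen as dye fluorescence rise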
KCNQ1 block: inhibitors of human KCNQ1 potassium channel; CHO-K1 KCNQ1, FluxOR thallium flux fluorescence; active compounds read high; B-score at 10 µM; 1.3% of 310,000 active;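 active = compounds whose thallium flux B-score, printed positive for inhibition, exceeds three library SD while starting fluorescence stays within three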;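 note: channel opened by potassium depolarization with thallium stimulus after 20 min compound exposure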
Hits are given with their value; . = inactive; / = not tested or not shown.

SMILES	KCNQ1 pot	KCNK3 inh	KCNK9 block	Kir21 block	hERG protect	KCNQ1 block
CC(=O)Nc1ccc2nc(CN3CCN(Cc4ccc(F)cc4)C(CCO)C3)ccc2c1 (configuration not stated)	.	.	.	.	.	.
COc1ccc(Cl)cc1-c1nc(SCC(=O)NC2CC2)n[nH]1	.	.	.	.	.	.
CCOC(=O)Cc1c(C)nc2c(-c3ccc(Cl)cc3)c(C)nn2c1C	.	.	.	.	.	.
CN(CCOc1ccccc1Cl)Cc1ccccc1	.	.	.	.	.	.
CCOc1ccc(NC(=O)CN2CCN(C3c4ccccc4-c4ccccc43)CC2)cc1	.	.	.	.	.	.
O=C(Nc1ccc(NC(=O)c2cccc([N+](=O)[O-])c2)cc1)c1cccc([N+](=O)[O-])c1	.	.	.	.	.	.
Cc1cccc(C(=O)NCCCNC(=O)c2cccnc2)c1	.	.	.	.	.	.
Cc1ccc(OCC(O)Cn2c(=N)n(CCN3CCCCC3)c3ccccc32)cc1 (configuration not stated)	.	.	.	-4.3	.	.
CN1/C(=C/C=N/n2cnnc2)C(C)(C)c2ccccc21	.	.	.	.	.	.
CCOC(=O)C1CCN(C(=O)COC(=O)CSc2ccccc2C)CC1	/	.	/	/	/	/
CCCCc1ccc(NC(=O)C(=O)NCCN2CCN(Cc3ccc([N+](=O)[O-])cc3)CC2)cc1	.	.	.	.	.	.
Cc1ccc(S(=O)(=O)N(C)/N=C/C=C/c2ccccc2)cc1	.	.	.	.	.	.
CCOC(=O)C1=NN(C(=O)c2ccc(OC)cc2)C(O)(c2ccc(Cl)cc2)C1 (configuration not stated)	56	.	.	.	40	.
Cc1cc(C)nc(N/N=C/c2ccccc2Cl)n1	.	.	.	.	.	.
O=C(NCCCN1CCOCC1)c1cc2c([nH]c3ccccc32)c(-c2cccc(Br)c2)n1	.	.	.	.	.	8
O=C(Oc1ccc2ccccc2c1)c1cncc(Br)c1	.	.	.	.	.	.
CN(/N=C/c1ccc(-c2ccc([N+](=O)[O-])cc2)o1)c1ccccc1	.	.	.	.	.	8
CC1CCN(c2ccc(NC(=S)NC(=O)c3ccco3)cc2)CC1	.	.	.	.	.	.
Cc1ncc(CO)c(/C=N/NC(=S)Nc2ccc(Cl)c(Cl)c2)c1O	.	.	.	.	.	11
CCOC(=O)C1CCCN(C(=O)c2ccc3ncsc3c2)C1 (configuration not stated)	/	.	/	/	/	/
COc1ccc(-[n+]2c(C)cc(/C=C3\Sc4ccccc4N3C)cc2C)cc1	.	.	.	.	.	23
COc1ccc(-n2c(-c3ccc(Br)cc3)c[n+]3c2CCc2ccccc2-3)cc1	.	.	.	-5.9	.	10
COc1cccc(C(=O)NNC(=O)C(=O)Nc2ccc(C)c(Cl)c2)c1	35	.	.	.	31	.
CC(C)C(=O)Nc1ncc(C(F)(F)F)cc1Cl	.	.	.	.	.	.
C(=C\c1ccccc1)/CSc1nnc(-c2ccccn2)n1Cc1ccco1	.	.	.	-7.9	.	.
SMILES	KCNQ1 pot	KCNK3 inh	KCNK9 block	Kir21 block	hERG protect	KCNQ1 block
CCn1c(O)c(N=NC2=NC(=O)CS2)c2ccccc21	.	.	.	.	9.1	.
Cc1ccc(Nc2cc(C)nc3ccc(C)cc23)cc1	.	.	.	-6.7	.	.
O=C(NC(=S)Nc1ccccc1Cl)c1ccco1	14	.	.	.	12	.
CC(C)C[C@H](N)c1nnc(S(=O)(=O)Cc2cccc(F)c2)o1	.	.	.	-7.93	.	.
CN=C1S/C(=C\c2ccc(N3CCCC3)c(F)c2)C(=O)N1C	.	.	.	.	.	11
Cc1cc(NC(=O)CSc2nc3ccccc3n2CCC#N)no1	.	.	.	.	4.9	.
CCOC(=O)CC1C(=O)NCCN1S(=O)(=O)c1cccc(C(F)(F)F)c1 (configuration not stated)	.	.	.	.	.	.
Cc1ccc(/C=N/NC(=O)CC2N=C(Cc3ccccc3)NNC2=O)cc1 (configuration not stated)	.	.	.	.	5.2	.
NC(=NCCc1c[nH]c2ccccc12)NC(=O)c1ccc(F)cc1	.	.	.	-7.23	.	.
CN(C)CCCn1c(=O)n(CCc2ccccc2)c(=O)c2c3c(sc21)CCCCC3	.	.	.	.	.	.
COc1cc2c(cc1Cl)/C(=C\CCN(C)C)c1ccccc1S2	.	.	.	-10.7	.	.
CC1CCCCC1NCC(=O)NCc1ccc(F)cc1 (configuration not stated)	.	.	.	.	4.7	.
COc1ccccc1OC(=O)Nc1ccc(Cl)cc1	.	.	.	.	.	6
C/C(Cl)=C\Cn1c(O)c(N=NC(N)=S)c2cc(Br)ccc21	19	.	.	.	26	.
O=C(c1ccccc1Br)N1CCC(c2nc3ccccc3s2)CC1	.	.	.	.	.	.
O=[N+]([O-])c1ccccc1/C=N\N1CCN(c2ccccc2)CC1	.	.	.	.	.	.
O=C(COc1ccc2ccccc2c1)Nc1cccnc1Cl	.	.	.	.	.	.
O=C1Nc2ccc(Br)cc2C1(O)c1ccc(F)cc1 (configuration not stated)	.	.	.	.	.	.
CCC(=O)OCc1c(C(F)(F)F)nn(C)c1Sc1ccc(Cl)cc1	.	.	.	-4.9	.	.
COc1ccc(S(=O)(=O)Nc2cccc(S(=O)(=O)N3CCCC3)c2)cc1OC	.	.	.	.	.	.
O=C(CS(=O)(=O)c1ccccc1)Nc1nnc(-c2cccs2)o1	.	.	.	.	.	.
Cc1c(C(C)(C)O)[nH]c2ccc(C(F)(F)F)cc12	.	.	.	.	.	.
N#C/C(=N\Nc1ccc(Cl)cc1)C(N)=S	.	.	.	.	.	6
O=C(CN1CCN(Cc2ccccc2Cl)CC1)N/N=C/c1cccs1	.	.	.	.	.	.
C(=N\n1cnnc1)/c1ccccn1	.	.	.	.	.	.
CCn1ncc(Br)c1C(=O)Nc1ccccc1C(=O)OC	.	.	.	.	.	.
CN(C)C(=O)CSc1ccc(S(=O)(=O)N2CCOCC2)cn1	/	.	/	/	/	/
COc1ccc(NC(=S)NNc2ccc([N+](=O)[O-])cc2S(=O)(=O)Nc2ccc(C)cc2C)cc1	.	.	.	.	.	7
COc1ccc(/C=C2\SC(=O)NC2=S)cc1OC	12	.	.	.	5.7	.
CCN(CC)CCCNC(=O)C1CCC(CNS(=O)(=O)c2ccc(Cl)cc2)CC1 (configuration not stated)	.	.	.	.	.	.
